{"data": "Measured values gathered from unrelated publications", "JAK1": "Tyrosine-protein kinase JAK1 (JAK1, Homo sapiens, UniProt P23458)", "JAK1 JH1": "Tyrosine-protein kinase JAK1, JH1 (JAK1, Homo sapiens, UniProt P23458)", "JAK1 JH2": "Tyrosine-protein kinase JAK1, JH2 (JAK1, Homo sapiens, UniProt P23458)", "note": "Protocols differ between the studies behind these lines."}
{"Structure (SMILES)": "CN1CCN(c2ccc(Nc3nccc(-c4cccc([N+](=O)[O-])c4)n3)cc2C(F)(F)F)CC1", "target": "JAK1", "assay": "binding", "conditions": "10 µM", "remaining binding [%]": 0.25}
{"Structure (SMILES)": "COc1cnc(Nc2cccc(S(N)(=O)=O)c2)nc1N1CCN(c2ccccc2)CC1", "target": "JAK1 JH1", "assay": "binding, competition with immobilised ligand", "conditions": "1 µM", "remaining binding [%]": 48}
{"Structure (SMILES)": "CN(C(=O)c1ccccc1)c1cc(N(C)c2ccc3c(c2)CCc2ccc(C(=O)NCCN4CCOCC4)cc2C3=O)ccc1F", "target": "JAK1 JH2", "assay": "cell-free assay, competition with immobilised ligand", "conditions": "1 µM", "remaining binding [%]": 88}
{"Structure (SMILES)": "O=C(c1ccc(Nc2nccc(-c3cc4ccccc4s3)n2)cc1)N1CCC(N2CCCC2)CC1", "target": "JAK1 JH1", "assay": "binding, competition with immobilised ligand", "conditions": "1 µM", "remaining binding [%]": 82}
{"Structure (SMILES)": "N[C@@H]1CCN(c2nccc(-c3cnn4ncccc34)n2)C1", "target": "JAK1", "assay": "binding", "conditions": "1 µM", "remaining binding [%]": 100}
{"Structure (SMILES)": "Cc1cnc(Nc2ccc(C(=O)N3CCC(N4CCCC4)CC3)cc2)nc1-c1cc2ccccc2s1", "target": "JAK1 JH2", "assay": "binding, competition with immobilised ligand", "conditions": "1 µM", "remaining binding [%]": 0}
{"Structure (SMILES)": "O=C(Nc1c[nH]nc1C(=O)NC1CCNCC1)c1cc(F)cc(F)c1", "target": "JAK1 JH1", "assay": "binding, competition with immobilised ligand", "conditions": "1 µM", "remaining binding [%]": 88}
{"Structure (SMILES)": "O=C(c1ccc(Nc2ncc(Cl)c(-c3cc4ccccc4s3)n2)cc1)N1CCC(N2CCCC2)CC1", "target": "JAK1 JH2", "assay": "binding, competition with immobilised ligand", "conditions": "1 µM", "remaining binding [%]": 0.9}
{"Structure (SMILES)": "c1cncc(-c2cccc(Nc3nccc(NC4CCCCC4)n3)c2)c1", "target": "JAK1 JH2", "assay": "binding, competition with immobilised ligand", "conditions": "10 µM", "remaining binding [%]": 0.2}
{"Structure (SMILES)": "COc1cnc(Nc2cccc(S(N)(=O)=O)c2)nc1N1CCN(c2ccccc2)C(=O)C1", "target": "JAK1 JH2", "assay": "binding, competition with immobilised ligand", "conditions": "1 µM", "remaining binding [%]": 44}
{"Structure (SMILES)": "O=C(NCCCN1CCOCC1)c1ccc(Nc2nccc(-c3cc4ccccc4s3)n2)cc1", "target": "JAK1 JH2", "assay": "binding, competition with immobilised ligand", "conditions": "1 µM", "remaining binding [%]": 41}
{"Structure (SMILES)": "COc1ccnn2ncc(-c3ccnc(N(C)C)n3)c12", "target": "JAK1", "assay": "binding", "conditions": "1 µM", "remaining binding [%]": 74}
{"Structure (SMILES)": "NS(=O)(=O)c1cc(NC(=O)C2(c3ccccc3Cl)CC2)ccc1Oc1cccc(Cl)c1", "target": "JAK1 JH2", "assay": "cell-free assay, competition with immobilised ligand", "conditions": "1 µM", "remaining binding [%]": 76}
{"Structure (SMILES)": "O=C(c1ccc(Nc2ncc(Cl)c(-c3ccc(Cl)s3)n2)cc1)N1CCC(N2CCCC2)CC1", "target": "JAK1 JH2", "assay": "binding, competition with immobilised ligand", "conditions": "1 µM", "remaining binding [%]": 3.9}
{"Structure (SMILES)": "CN(C)c1nccc(-c2cnn3ncccc23)n1", "target": "JAK1", "assay": "binding", "conditions": "1 µM", "remaining binding [%]": 53}
{"Structure (SMILES)": "COc1ccc2c(c1)O[C@@H](c1ccc(OC)c(OC)c1)C[C@H]2NC(=O)C1(c2ccc3c(c2)OC(F)(F)O3)CC1", "target": "JAK1 JH2", "assay": "cell-free assay, competition with immobilised ligand", "conditions": "1 µM", "remaining binding [%]": 90}
{"Structure (SMILES)": "CNC(=O)[C@@H]1CC[C@@H](n2c(-c3ccc4cnccc4c3)nc3ccc(C(=O)NCc4cccc(C(N)=O)c4)cc32)C1", "target": "JAK1 JH2", "assay": "binding, competition with immobilised ligand", "conditions": "1 µM", "remaining binding [%]": 60}
{"Structure (SMILES)": "O=C(NCCCN1CCOCC1)c1ccc(Nc2ncc(Cl)c(-c3ccc(Cl)s3)n2)cc1", "target": "JAK1 JH1", "assay": "binding, competition with immobilised ligand", "conditions": "1 µM", "remaining binding [%]": 4.6}
{"Structure (SMILES)": "CN(C)c1ncc(F)c(-c2cnn3ncccc23)n1", "target": "JAK1 JH1", "assay": "cell-free assay, competition with immobilised ligand", "conditions": "1 µM", "remaining binding [%]": 100}
{"Structure (SMILES)": "CCN1CCN(Cc2ccc(C(=O)Nc3ccc(C)c(Oc4ccc5c(c4)CC(=O)N5)c3)cc2C(F)(F)F)CC1", "target": "JAK1 JH2", "assay": "binding, competition with immobilised ligand", "conditions": "1 µM", "remaining binding [%]": 100}
{"Structure (SMILES)": "c1ccc(N2CCN(Cc3nc4ccccc4[nH]3)CC2)nc1", "target": "JAK1 JH2", "assay": "binding, competition with immobilised ligand", "conditions": "1 µM", "remaining binding [%]": 76}
{"Structure (SMILES)": "Nc1ncc2c(n1)-c1c([nH]c3ccc(C#CC4CC4)cc13)CCCC2", "target": "JAK1 JH1", "assay": "binding, competition with immobilised ligand", "conditions": "1 µM", "remaining binding [%]": 100}
{"Structure (SMILES)": "CN(C)CC#Cc1ccc(OCCCc2sc(N3CCc4cccc(C(=O)Nc5nc6ccccc6s5)c4C3)nc2C(=O)O)c(F)c1", "target": "JAK1 JH2", "assay": "cell-free assay, competition with immobilised ligand", "conditions": "1 µM", "remaining binding [%]": 100}
{"Structure (SMILES)": "CC1CCCN1c1nccc(-c2cnn3ncccc23)n1 (centres unmarked)", "target": "JAK1 JH1", "assay": "cell-free assay, competition with immobilised ligand", "conditions": "1 µM", "remaining binding [%]": 100}
{"Structure (SMILES)": "CCC(=N\\O)/C(C)=C/c1ccc(F)cc1", "target": "JAK1 JH2", "assay": "cell-free assay, competition with immobilised ligand", "conditions": "1 µM", "remaining binding [%]": 88}
{"Structure (SMILES)": "CN(C)c1nccc(-c2cnc3ncccn23)n1", "target": "JAK1 JH1", "assay": "cell-free assay, competition with immobilised ligand", "conditions": "1 µM", "remaining binding [%]": 94}
{"Structure (SMILES)": "CC1=C(C#N)C(c2ccc3c(c2)c(NC(=O)c2ccccc2C)nn3C)C(C#N)=C(C)N1", "target": "JAK1 JH1", "assay": "cell-free assay, competition with immobilised ligand", "conditions": "1 µM", "remaining binding [%]": 100}
{"Structure (SMILES)": "COc1ncc2cc3ccccc3nc2c1C#N", "target": "JAK1 JH2", "assay": "cell-free assay, competition with immobilised ligand", "conditions": "5 µM", "remaining binding [%]": 67}
{"Structure (SMILES)": "F[C@@H]1CCN(c2nccc(-c3cnn4ncccc34)n2)C1", "target": "JAK1", "assay": "binding", "conditions": "1 µM", "remaining binding [%]": 100}
{"Structure (SMILES)": "O=C(NCC1CCOCC1)c1n[nH]cc1NC(=O)c1c(F)cccc1F", "target": "JAK1 JH1", "assay": "binding, competition with immobilised ligand", "conditions": "1 µM", "remaining binding [%]": 100}
{"Structure (SMILES)": "C[C@H]1CCN(c2nccc(-c3cnn4ncccc34)n2)C1", "target": "JAK1", "assay": "binding", "conditions": "1 µM", "remaining binding [%]": 62}
{"Structure (SMILES)": "CCC(=O)N[C@H]1CC[C@@H](C(=O)N(C)c2ccc(-c3nc4ccccc4o3)cc2)C1", "target": "JAK1 JH2", "assay": "cell-free assay, competition with immobilised ligand", "conditions": "1 µM", "remaining binding [%]": 77}
